Test [1] can be described thus: inhibitors of TNFa-induced NFkB p65 translocation, primary screen, imaging, HUVEC, MLSMR starter and 10KST1 sets (AID 438;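 active means inhibition above 20% together with a positive visual image hit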;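 further: compound added about 3h40 before a 20 min TNFalpha stimulation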;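 on inhibition: signal is the nuclear over cytoplasmic p65 intensity ratio per well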). The note with it: HUVEC TNFa-induced p65 nuclear translocation; cell count: measured here: nuclei count (cytotoxicity indicator), at 2.08 µM; inhibition: at 2 µM, stronger effect = higher value, 0% TNFa-plus-vehicle, 100% no-TNFa wells.
A short description of test [2]: endothelial E-selectin expression blockers – imaging, HUVEC, immunofluorescence, MLSMR starter and 10KST1 sets, primary screen (AID 487;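 active means visually confirmed hit in the image check and inhibition above 20%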;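 on inhibition: signal is fraction of cell area covered by stained E-selectin grains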;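 on nuclei count: 100% = median nuclei count of all wells on the same plate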). The settings on record: HUVEC TNFalpha-induced E-selectin immunofluorescence imaging, at 2 µM; inhibition: stronger effect = higher value; nuclei count: measured here: cell number, toxicity.
A short description of test [3]: Primary imaging screen for DUSP6 inhibitors that restore phospho-Erk in transfected HeLa cells, chemical complementation (AID 609;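 active means compounds giving at least 50% inhibition in the cell-based MKP-3 phosphatase rescue imaging test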;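 on inhibition: phospho-Erk level distribution per well compared with pooled transfected vehicle control wells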). The note with it: HeLa MKP-3 transfected, phospho-Erk imaging KS statistic, at 10 µM, cells stimulated with TPA for 15 min.
For test [4], the target named is Dual specificity protein phosphatase 6 (Homo sapiens) (UniProt Q16828). The test is described as above. The settings on record: HeLa MKP-3 transfected, phospho-Erk imaging KS statistic; at 10 µM; stronger effect = higher value; cells stimulated with TPA for 15 min.
Chain of Dual specificity protein phosphatase 6 (Homo sapiens) (Q16828 whole entry, looked up): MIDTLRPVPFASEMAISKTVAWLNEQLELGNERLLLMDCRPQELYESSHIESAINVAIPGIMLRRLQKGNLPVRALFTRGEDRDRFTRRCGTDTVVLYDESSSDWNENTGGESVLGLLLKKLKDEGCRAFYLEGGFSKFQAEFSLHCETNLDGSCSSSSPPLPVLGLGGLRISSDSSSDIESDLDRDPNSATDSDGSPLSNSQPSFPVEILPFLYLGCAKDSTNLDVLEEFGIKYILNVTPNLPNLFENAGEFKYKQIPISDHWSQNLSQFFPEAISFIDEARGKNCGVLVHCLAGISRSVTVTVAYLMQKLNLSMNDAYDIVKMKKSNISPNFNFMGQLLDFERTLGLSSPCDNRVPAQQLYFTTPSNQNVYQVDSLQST
For test [5], the target named is Voltage-gated potassium channel subunit beta-2 (Rattus norvegicus) (UniProt P62483). In words: inhibitors of rat Kvbeta2 reductase activity – biochemical, NADPH fluorescence, primary screen (AID 622;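 active means fluorescence slope higher than the sample average by over 3 SD, cut at about -0.22 in these data, passing the limit was not always enough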;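 further: slope of raw intensity against log time taken from 70 to 1610 s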). The note with it: recombinant KvBeta, 4-cyanobenzaldehyde reduction, at 10 µM, stronger effect = higher value.
Chain of Voltage-gated potassium channel subunit beta-2 (Rattus norvegicus) (P62483 whole entry, looked up): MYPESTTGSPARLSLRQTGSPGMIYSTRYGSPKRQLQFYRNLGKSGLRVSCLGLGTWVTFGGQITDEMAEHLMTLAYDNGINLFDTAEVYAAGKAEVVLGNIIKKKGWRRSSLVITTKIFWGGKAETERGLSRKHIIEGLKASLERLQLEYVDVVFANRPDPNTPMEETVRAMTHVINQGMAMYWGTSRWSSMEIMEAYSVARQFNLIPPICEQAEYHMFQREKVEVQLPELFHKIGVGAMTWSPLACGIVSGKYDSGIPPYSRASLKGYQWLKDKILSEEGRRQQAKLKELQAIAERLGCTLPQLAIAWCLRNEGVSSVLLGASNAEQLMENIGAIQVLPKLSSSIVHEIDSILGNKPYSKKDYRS
For test [6] the target is unchanged. Briefly: enhancers of rat Kvbeta2 NADPH turnover – biochemical, NADPH fluorescence, primary screen (AID 623).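 Further: fluorescence intensity change per second fitted from 20 to 320 s.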 The settings on record: Recombinant KvBeta, NADPH fluorescence decrease slope, 10 min; at 10 µM; stronger effect = lower value.
Test [7] deals with Muscarinic acetylcholine receptor M4 (Homo sapiens) (UniProt P08173). In words: M4-linked GIRK flux change, two-sided – cell-based, HEK293 M4/GIRK, thallium flux, BTC-AM, M4 allosteric agonist project, primary screen (AID 625;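 active means fluorescence slope after compound addition differing from the mean of all tested samples at 99.7% confidence, mostly higher but some lower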;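 further: thallium influx through GIRK channels coupled to M4 in HEK293 cells with BTC-AM dye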). The settings on record: at 10 µM, actives lie on both sides. In outline: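 System: HEK293 cells with M4 receptor and GIRK channels | Incubation: Cells overnight at 37 °C, BTC-AM loading 1 h, reads 2 min total | Technique: Kinetic BTC-AM fluorescence sampled at 1 Hz, 10 s pre-addition baseline | Measure: Post-addition slope, 15–24 s, of baseline-normalized fluorescence | Control set: Carbachol positive, DMSO negative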
Chain of Muscarinic acetylcholine receptor M4 (Homo sapiens) (P08173 whole entry, looked up): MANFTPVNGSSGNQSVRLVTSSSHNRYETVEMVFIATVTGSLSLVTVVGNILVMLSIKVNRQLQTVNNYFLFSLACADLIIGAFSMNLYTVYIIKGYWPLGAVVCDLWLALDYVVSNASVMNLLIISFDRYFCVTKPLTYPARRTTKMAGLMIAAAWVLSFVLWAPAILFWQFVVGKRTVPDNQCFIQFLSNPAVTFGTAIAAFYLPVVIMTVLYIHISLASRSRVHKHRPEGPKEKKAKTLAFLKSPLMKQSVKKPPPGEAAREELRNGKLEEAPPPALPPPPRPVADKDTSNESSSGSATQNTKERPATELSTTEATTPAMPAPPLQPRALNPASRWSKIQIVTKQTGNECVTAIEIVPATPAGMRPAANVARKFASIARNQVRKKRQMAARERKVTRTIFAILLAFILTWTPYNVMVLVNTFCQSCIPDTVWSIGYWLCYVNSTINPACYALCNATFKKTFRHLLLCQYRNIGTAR

Test [8] is described as follows: inhibitors of larval lipid processing in zebrafish, primary screen, whole organism, PED6 fluorescence, gall bladder and intestine (AID 686;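 active means a full or partial loss of lipid-probe fluorescence in the fish gall bladder, intestine or both, judged by eye; inactive means no fluorescence loss, or compound toxic to the fish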;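 further: larvae 5 to 7 days old with five fish per well; signal comes from phospholipase A2 cleavage of quenched PED6 carried via bile; overnight exposure to compound and PED6 before scoring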). The note with it: Zebrafish larvae PED6 lipid processing, fluorescence scoring; screened at 20 µM (by protocol). The method, boiled down: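 Test system – live zebrafish larvae aged 5-7 days, whole organism · Buffer or medium – E3 fish medium · Reagent – quenched phospholipase substrate PED6, 100 nM final, ingested by larvae · Doses – 20 µM single dose · Incubation – overnight compound and PED6 incubation · Technique – visual fluorescence microscopy scoring of gall bladder, gut · Read-out basis – visual per-well fluorescence inhibition score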

A short description of test [9]: loss of swimming-algae plug formation – whole organism, Chlamydomonas reinhardtii, WT vs cilia-less mutant, absorbance, 96-well, primary screen (AID 463189;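 active means inhibition at or above 50% relative to wild type and mutant plate controls; inactive means inhibition below 50%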;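 further: 0% = wild type cc124 cells in DMSO and 100% = ciliumless bld1 mutant cells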). The settings on record: Chlamydomonas reinhardtii gravitaxis, OD600 absorbance, 2 days; at 10 µM; stronger effect = higher value.
Where [10] appears, read: measured here: cell density z-score.
Setting [11] is: measured here: nuclear c-Myc green intensity z-score.
[12] abbreviates: measured here: nuclear pErk red intensity z-score, stronger effect = higher value.

Usually inhibition stands for the relative decrease from the control value, in per cent.

Calls of active or inactive are those of the source.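 How the source made its calls, unless noted: active means NADPH fluorescence slope more negative than the mean of all samples by about 3 SD, 99.7% confidence; inactive means the rest.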

`CCOc1ccc(N=C2C(=O)N(CN3CCOCC3)c3ccccc32)cc1`: in test [1], the cell count stood at 653. For the same compound, the inhibition was -4.3% (inactive) in test [1], -371% (inactive) in test [2], 10.1% (inactive) in [4] and 9.3% (inactive) in test [9]. Further, the nuclei count in test [2] turned out to be 156%. In addition, the z-score is 0.894 in [3] (setting [10]), -0.754 in [3] (setting [11]) and -0.416 in test [3] (setting [12]). The fluorescence slope in [5] is -0.486 (inactive); in test [7] it was 0.00278 (inactive). Further, the NADPH fluorescence slope in [6] was -7.9e-05 (inactive). For the same compound, the outcome in test [8] was inactive.

For the compound `CCOC(=O)/C=c1\s/c(=C(\C#N)C(=O)OCC)n(-c2ccccc2)c1=O`, the cell count in test [1] was 653. The inhibition in test [1] is -4.6% (inactive); in test [2], -12% (inactive); in test [4], 1.42% (inactive); in [9], -7.74% (inactive). The same compound returned a nuclei count in [2] of 151%. The z-score in test [3] (setting [10]) is -0.465; in test [3] (setting [11]) it was -0.678; in test [3] (setting [12]), -0.157. Further, the results for the fluorescence slope in test [5] and in test [7] were -0.359 (inactive) and 0.00573 (inactive), respectively. Besides, the NADPH fluorescence slope in [6] was -6.6e-07 (inactive). Moreover, the compound was classed as inactive in test [8].

Consider `Cc1nnc(SCC(=O)N2CCOCC2)c2ccccc12`, for which, in test [1], the cell count was determined as 489. In addition, the inhibition in [1] was 7.8% (inactive); in [2], -38.5% (inactive); in [4] it was 1.63% (inactive); in test [9], -5.11% (inactive). Further, the nuclei count in test [2] stood at 135%. The z-score is 0.531 in [3] (setting [10]), 1.47 in test [3] (setting [11]) and 0.934 in [3] (setting [12]). In addition, the fluorescence slope is -0.534 (inactive) in test [5] and 0.00485 (inactive) in test [7]. The NADPH fluorescence slope in test [6] was -0.000118 (inactive). Moreover, the result in [8] was inactive.

Take `CC(C)c1nc(N2CCOCC2)c(C#N)c2c1COC(C)(C)C2`: the cell count in [1] came out at 535. For the same compound, the inhibition is -5.2% (inactive) in [1], -79.8% (inactive) in test [2], -9.53% (inactive) in test [4] and -30% (inactive) in [9]. Also, the nuclei count in test [2] came to 110%. The z-score in [3] (setting [10]) was 0.188; in test [3] (setting [11]), -0.524; in test [3] (setting [12]), -1.28. Further, the values for the fluorescence slope in [5] and in test [7] were -0.424 (inactive) and 0.00516 (inactive), respectively. Further, in test [6], the NADPH fluorescence slope was 4.6e-06 (inactive). For the same compound, the call in test [8] was inactive.

On to `Cc1ccc(CNc2oc(COc3ccccc3Cl)nc2C#N)cc1`, for which the cell count in test [1] was 402. Moreover, the inhibition in [1] is -2.8% (inactive); in [2] it was -40.3% (inactive); in [4] it was 4.37% (inactive); in test [9] it was 28.6% (inactive). Besides, the nuclei count in test [2] is 82.6%. The z-score in [3] (setting [10]) was -0.405; in test [3] (setting [11]), -0.319; in test [3] (setting [12]) it was -0.994. Besides, the fluorescence slope is -0.387 (inactive) in [5] and 0.00728 (inactive) in test [7]. Further, the NADPH fluorescence slope in [6] is 2.1e-06 (inactive). The compound was called inactive in test [8].

In the case of `COCCOC(=O)c1c(C)oc2ccc(OC(=O)COc3c(F)c(F)c(F)c(F)c3F)cc12`, the cell count in [1] was determined as 524. Besides, the inhibition in [1] was -3.3% (inactive); in test [2] it was -26.1% (inactive); in test [4] it was -2.09% (inactive); in test [9], -9.48% (inactive). In addition, in test [2], the nuclei count is 98.8%. Moreover, the results for the z-score in [3] (setting [10]), in test [3] (setting [11]) and in test [3] (setting [12]) were -0.212, -0.943 and 0.127, respectively. Moreover, the fluorescence slope in test [5] was -0.461 (inactive); in test [7] it was 0.0112 (inactive). The NADPH fluorescence slope in test [6] is -2.6e-05 (inactive). For the same compound, the outcome in test [8] was inactive.

For the compound `Cn1c(=O)c2c(nc(Br)n2Cc2ccc3ccccc3c2)n(C)c1=O`, the cell count in test [1] is 623. For the same compound, the inhibition is -9.2% (inactive) in [1], -12.5% (inactive) in test [2], -8.95% (inactive) in [4] and 5.52% (inactive) in test [9]. For the same compound, in test [2], the nuclei count came to 163%. Moreover, the z-score in test [3] (setting [10]) is -0.362; in [3] (setting [11]) it was -0.997; in [3] (setting [12]), 0.811. The fluorescence slope is -0.5 (inactive) in test [5] and 0.00605 (inactive) in [7]. For the same compound, the NADPH fluorescence slope in [6] is -5.2e-05 (inactive). The compound was classed as inactive in test [8].

As for `CCCCCOc1ccccc1C(=O)NCC(=O)O`, in test [1], the cell count stood at 376. For the same compound, the inhibition in [1] is -5% (inactive); in [2], -55.5% (inactive); in [4], -0.584% (inactive); in test [9], -2.86% (inactive). In addition, the nuclei count in [2] was 169%. Moreover, the figures for the z-score in test [3] (setting [10]), in test [3] (setting [11]) and in test [3] (setting [12]) were 0.663, -0.72 and -0.603, respectively. Besides, the fluorescence slope in [5] is -0.438 (inactive); in test [7], 0.00543 (inactive). In [6], the NADPH fluorescence slope was -9.1e-05 (inactive). Moreover, the result in [8] was inactive.

As to `CCOc1ccc(S(=O)(=O)NC(C)(C)C)cc1-c1nc2c(C(C)(C)C)nn(C)c2c(=O)[nH]1`, in [1], the cell count came out at 654. Moreover, the inhibition was -6.1% (inactive) in test [1], -8.5% (inactive) in test [2], 31.4% (inactive) in [4] and 88.4% (active) in test [9]. Further, in [2], the nuclei count came to 99.3%. Moreover, the z-score is 2.17 in [3] (setting [10]), -1.88 in test [3] (setting [11]) and -0.971 in [3] (setting [12]). Further, the fluorescence slope was -0.462 (inactive) in test [5] and 0.0055 (inactive) in test [7]. Also, the NADPH fluorescence slope in [6] is -5.9e-05 (inactive). In addition, the call in test [8] was inactive.

`CCc1cc(=O)oc2cc(C)c(CN3CCCC3)c(O)c12`: the cell count in test [1] stood at 666. Also, the inhibition in test [1] was -6.3% (inactive); in test [2], 27.1% (inactive); in test [4], -2.29% (inactive); in test [9], 3.29% (inactive). The nuclei count in test [2] is 158%. Besides, the z-score in test [3] (setting [10]) is -0.426; in test [3] (setting [11]) it was -0.164; in test [3] (setting [12]), -0.144. The fluorescence slope was -0.444 (inactive) in test [5] and 0.00438 (inactive) in [7]. In addition, the NADPH fluorescence slope in [6] was -0.000155 (inactive). Moreover, the compound was called inactive in [8].

On to `CCN(CC)CCN1C(=O)C(=O)/C(=C(/O)c2ccc(OC)cc2)C1c1ccco1` (centres undefined), for which the cell count in [1] worked out at 710. For the same compound, the inhibition in test [1] was -1.4% (inactive); in test [2] it was 4.1% (inactive); in [4] it was -7.67% (inactive); in [9] it was 5.19% (inactive). In test [2], this compound displayed a nuclei count of 163%. In addition, the z-score came out at 0.167 in [3] (setting [10]), 0.629 in test [3] (setting [11]) and 0.173 in test [3] (setting [12]). The fluorescence slope in test [5] is -0.496 (inactive); in test [7], 0.00632 (inactive). Also, the NADPH fluorescence slope in [6] is -6.6e-05 (inactive). For the same compound, in [8], the compound was called inactive.

Take `Clc1ccccc1CN(Cc1ccccc1)c1ncnc2nc[nH]c12`: the cell count in test [1] is 523. Further, the inhibition in test [1] was 7.2% (inactive); in test [2], 5.3% (inactive); in test [4], 1.63% (inactive); in test [9], 38.7% (inactive). This compound also displayed a nuclei count in test [2] of 93%. Moreover, the z-score in test [3] (setting [10]) is -3.05; in test [3] (setting [11]), 1.38; in test [3] (setting [12]), 0.29. The fluorescence slope in [5] was -0.481 (inactive); in test [7], 0.00447 (inactive). For the same compound, the NADPH fluorescence slope in test [6] is -4.9e-05 (inactive). Besides, in test [8], the compound was classed as inactive.

Regarding `CCC(=NC(CC)CO)C1=C(O)CC(C)(C)CC1=O` (centres undefined), in test [1], the cell count came to 686. In addition, the inhibition is -11.6% (inactive) in [1], -103% (inactive) in test [2], -13.3% (inactive) in [4] and -0.04% (inactive) in [9]. In addition, the nuclei count in test [2] came out at 171%. For the same compound, the z-score is 0.537 in test [3] (setting [10]), -0.145 in [3] (setting [11]) and 1.26 in test [3] (setting [12]). Also, the fluorescence slope in [5] is -0.519 (inactive); in [7], 0.00583 (inactive). Besides, the NADPH fluorescence slope in [6] was -8.5e-05 (inactive). In addition, in test [8], the result was inactive.

(Values after PubChem BioAssay.)
